The values below come from PMC8183215 (Journal for Immunotherapy of Cancer, 2021).

A short description of the data set: In vitro plasma stability. Type of data set: in vitro ADME. The following applies: rat, pH 7.4. An outline of the steps:
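Test compound prepared as a 1000 ng/mL stock in 0.01 M Tris-HCl (pH 7.4), then mixed in equal volume with rat plasma and incubated at 37 °C. Samples were taken at 0, 2, 5, 10, 30 and 60 min, and methanol was added to precipitate protein. After centrifugation at 12 000 rpm for 15 min and a second spin of the supernatant, UPLC-MS peak areas gave the half-life.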

SMILES strings stand for the structures. Residues, ends and D or L forms follow the SMILES beside them.

`CC(C)C[C@H](NC(=O)[C@H](CCCCN)NC(=O)[C@H](CCCNC(=N)N)NC(=O)[C@@H]1CCCN1C(=O)[C@H](CCC(=O)O)NC(=O)CNC(=O)[C@H](Cc1ccc(O)cc1)NC(=O)[C@H](C)NC(=O)[C@@H](N)CO)C(=O)O` [peptide 1] (H-SAYGEPRKL-OH; N-terminus and C-terminus assumed): the half-life at 500 ng/mL is roughly 5 min.
As for `CC[C@H](C)[C@H](NC(=O)[C@@H](N)[C@@H](C)O)C(=O)N[C@@H](Cc1c[nH]c2ccccc12)C(=O)N[C@@H](CCSC)C(=O)N[C@@H](CC(C)C)C(=O)N[C@@H](CC(C)C)C(=O)N[C@@H](CCSC)C(=O)N[C@@H](CC(C)C)C(=O)N[C@@H](CCC(N)=O)C(=O)O` [peptide 2] (H-TIWMLLMLQ-OH), the figure is roughly 5 min.
